Consider seven compounds from ChEMBL document CHEMBL1153919, “Pyrano[2,3-e]isoindol-2-ones, new angelicin heteroanalogues” (Bioorg Med Chem Lett, 2009).

By IC50 is commonly meant the concentration needed to halve the response being measured.

Molecules are shown by their SMILES.

The subject of test [1] is LoVo. The experiment in a line: Phototoxicity against human LoVo cells exposed to irradiation with 2.5 J/cm'2 UVA light prior to 72 hrs drug exposure by MTT assay. As to conditions: light or radiation study. The class given is functional, cell-based. In outline:
(§1)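 Phototoxicity panel: NCTC-2544 keratinocytes, LoVo adenocarcinoma, K562 and Jurkat leukemia cells. Cells with compound received UVA at 2.5 or 3.75 J/cm2. Cell growth was measured by MTT after 72 h of exposure. IC50 is the concentration inhibiting growth by 50%.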
In general terms: Tetrazolium assays rely on reduction of a dye to a coloured formazan, in cell work by metabolically active cells.

The subject of test [2] is LoVo. The test is described as follows: Phototoxicity against human LoVo cells exposed to irradiation with 3.75 J/cm'2 UVA light prior to 72 hrs drug exposure by MTT assay. It counts as functional, cell-based. Conditions: light or radiation study. Summed up: as §1
Test [3] concerns K562. The test is described as follows: Cytotoxicity against human K562 cells after 72 hrs by MTT assay. The class given is functional, cell-based. Conditions: K562, 72 h.
Test [4] deals with K562. The test is described as follows: Phototoxicity against human K562 cells exposed to irradiation with 2.5 J/cm'2 UVA light prior to 72 hrs drug exposure by MTT assay. The class given is functional, cell-based. As to conditions: K562, light or radiation study. In outline:
as §1

In test [5] the test system is K562. The test is described as follows: Phototoxicity against human K562 cells exposed to irradiation with 3.75 J/cm'2 UVA light prior to 72 hrs drug exposure by MTT assay. Conditions: K562, light or radiation study. It counts as functional, cell-based. Summed up: as §1
In test [6] the test system is Jurkat. The test is described as follows: Cytotoxicity against human Jurkat cells after 72 hrs by MTT assay. The class given is functional, cell-based.
In test [7] the test system is Jurkat. The experiment in a line: Phototoxicity against human Jurkat cells exposed to irradiation with 2.5 J/cm'2 UVA light prior to 72 hrs drug exposure by MTT assay. It counts as functional, cell-based. Conditions: light or radiation study. Summed up:
as §1

In test [8] the test system is Jurkat. The test is described as follows: Phototoxicity against human Jurkat cells exposed to irradiation with 3.75 J/cm'2 UVA light prior to 72 hrs drug exposure by MTT assay. Conditions: light or radiation study. It counts as functional, cell-based. In outline:
as §1

Test [9] is described as follows: Cytotoxicity against human NCTC-2544 cells after 72 hrs by MTT assay. The class given is cell-based. As to conditions: NCTC-2544, 72 h.
The nature of test [10]: Phototoxicity against human NCTC-2544 cells exposed to irradiation with 2.5 J/cm'2 UVA light prior to 72 hrs drug exposure by MTT assay. It counts as cell-based. Conditions: NCTC-2544, light or radiation study. In outline:
as §1

Test [11] is described as follows: Phototoxicity against human NCTC-2544 cells exposed to irradiation with 3.75 J/cm'2 UVA light prior to 72 hrs drug exposure by MTT assay. It counts as cell-based. As to conditions: NCTC-2544, light or radiation study. Summed up:
as §1

Test [12] deals with LoVo. The experiment in a line: Cytotoxicity against human LoVo cells after 72 hrs by MTT assay. The class given is functional, cell-based.

As for `O=c1ccc2c(o1)-c1cn(Cc3ccccc3)cc1CC2`, the half-maximal inhibitory concentration (IC50) in the test on LoVo [1], in the test with LoVo [2], with K562 [3], in the test with K562 [4], in the test with K562 [5] and with Jurkat [6] was > 20 µM each time. In addition, the IC50 (with Jurkat [7]; in the test with Jurkat [8]; in [9]; in [10]; in [11]; with LoVo [12]) was > 20 µM each time.
For `CCOC(=O)c1cc2c(oc1=O)-c1cn(Cc3ccccc3)cc1CC2`, the IC50 with LoVo [1], with LoVo [2], with K562 [3], with K562 [4], with K562 [5] and with Jurkat [6] was > 20 µM in each case. Also, the concentration for half-maximal inhibition (IC50) (with Jurkat [7]; with Jurkat [8]; in [9]; in test [10]; in test [11]; in the test on LoVo [12]) was > 20 µM throughout.
Regarding `Cn1cc2c(c1)-c1oc(=O)ccc1CC2`, the half-inhibitory concentration (IC50) in the test on LoVo [1], in the test with LoVo [2], in the test on K562 [3], with K562 [4], in the test on K562 [5] and in the test with Jurkat [6] was > 20 µM throughout. In addition, the concentration for half-maximal inhibition (IC50) (in the test with Jurkat [7]; in the test with Jurkat [8]; in [9]; in test [10]; in test [11]; in the test with LoVo [12]) was > 20 µM throughout.
Take `CCOC(=O)c1c2c(c(C)n1Cc1ccc(OC)cc1)-c1oc(=O)c(C(=O)OC)cc1CC2`: the concentration for half-maximal inhibition (IC50) with LoVo [1] is > 20 µM; in the test with LoVo [2], > 20 µM; in the test with K562 [3] it was > 20 µM; in the test on K562 [4], > 20 µM; in the test with K562 [5], 12.6 µM; in the test on Jurkat [6] it was > 20 µM. Further, the concentration for half-maximal inhibition (IC50) is > 20 µM in the test with Jurkat [7]; 11.8 µM in the test on Jurkat [8]; > 20 µM in test [9]; > 20 µM in test [10]; > 20 µM in test [11]; > 20 µM with LoVo [12].
In the case of `CCOC(=O)c1cc2c(oc1=O)-c1cn(-c3ccccc3)cc1CC2`, the IC50 with LoVo [1], in the test with LoVo [2], with K562 [3], in the test with K562 [4], in the test on K562 [5] and with Jurkat [6] was > 20 µM each time. The IC50 (in the test with Jurkat [7]; in the test on Jurkat [8]; in test [9]; in test [10]; in test [11]; in the test with LoVo [12]) was > 20 µM throughout.
Consider `Cn1cc2c(c1)-c1oc(=O)c(C(=O)O)cc1CC2`, for which the IC50 in the test on LoVo [1], with LoVo [2], in the test with K562 [3], with K562 [4], in the test on K562 [5] and in the test with Jurkat [6] was > 20 µM each time. Further, the IC50 (with Jurkat [7]; with Jurkat [8]; in [9]; in test [10]; in [11]; with LoVo [12]) was > 20 µM in each case.
Regarding `CCOC(=O)c1cc2c(oc1=O)-c1c(c(C(=O)OCC)n(Cc3ccc(OC)cc3)c1C)CC2`, the IC50 was > 20 µM in the test on LoVo [1]; > 20 µM in the test with LoVo [2]; > 20 µM in the test on K562 [3]; > 20 µM with K562 [4]; 14 µM with K562 [5]; > 20 µM in the test with Jurkat [6]. Also, the IC50 with Jurkat [7] is > 20 µM; in the test on Jurkat [8] it was 13.5 µM; in [9] it was > 20 µM; in [10] it was > 20 µM; in test [11], > 20 µM; in the test with LoVo [12], > 20 µM.
